Source: ChEMBL document CHEMBL4689842, “EUbOPEN Chemogenomics Library wave 1” (2021)

System: HEK-293T
Test: Multiplex assay against HEK293T;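 as to Population Tubulin-Different-Phenotype (%): share of the cells with healthy nuclei that show this phenotype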
Format: toxicity, cell-based
Conditions: human
Method in brief: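 Imaging took place on a CQ1 microscope at 37°C and 5% CO2 once compound had been added to live cells stained at seeding with Hoechst33342, BioTracker Green Microtubule Cytoskeleton Dye, MitoTracker Red and Annexin V Alexa Fluor 680. CellPathfinder machine-learning gating classed cells as Hoechst high-intensity objects or normal cells, classed normal cells as having healthy, pyknosed or fragmented nuclei, and classed pyknosed cells as mitotic or apoptotic. Tubulin, mitochondrial-mass and membrane-permeability phenotypes are per cents of the healthy-nucleus cells.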

[1] = 12 h, 1 µM, compound concentration 1 uM, replicate 1
[2] = 12 h, 1 µM, compound concentration 1 uM, replicate 2
[3] = 12 h, 10 µM, compound concentration 10 uM, replicate 1
[4] = 12 h, 10 µM, compound concentration 10 uM, replicate 2
[5] = 24 h, 1 µM, compound concentration 1 uM, replicate 1
[6] = 24 h, 1 µM, compound concentration 1 uM, replicate 2
[7] = 24 h, 10 µM, compound concentration 10 uM, replicate 1
[8] = 24 h, 10 µM, compound concentration 10 uM, replicate 2
[9] = 48 h, 1 µM, compound concentration 1 uM, replicate 1
[10] = 48 h, 1 µM, compound concentration 1 uM, replicate 2
[11] = 48 h, 10 µM, compound concentration 10 uM, replicate 1
[12] = 48 h, 10 µM, compound concentration 10 uM, replicate 2

## O=C1NCN(c2ccccc2)C12CCN(CCCOc1ccc(F)cc1)CC2 [SPIRAMIDE]
[1]
  Population Apoptotic (%): 41%
  Population Fragmented Nuclei (%): 15%
  Population Hoechst High Intensity Objects (%): 12%
  Population Membrane Permeable-Phenotype (%): 4%
  Population Mitochondria Different-Phenotype (%): 81%
  Population Mitotic Cells (%): 58%
  Population Normal (%): 87%
  Population Pyknosed Nuclei (%): 45%
  Population Tubulin-Different-Phenotype (%): 35%
  Total Cell Count: 216
[2]
  Population Apoptotic (%): 11%
  Population Fragmented Nuclei (%): 10%
  Population Healthy Nuclei (%): 38%
  Population Hoechst High Intensity Objects (%): 7%
  Population Membrane Permeable-Phenotype (%): 12%
  Population Mitochondria Different-Phenotype (%): 11%
  Population Mitotic Cells (%): 88%
  Population Normal (%): 92%
  Population Pyknosed Nuclei (%): 50%
  Population Tubulin-Different-Phenotype (%): 20%
  Total Cell Count: 179
[3]
  Population Apoptotic (%): 66%
  Population Fragmented Nuclei (%): 16%
  Population Healthy Nuclei (%): 13%
  Population Hoechst High Intensity Objects (%): 17%
  Population Membrane Permeable-Phenotype (%): 0%
  Population Mitochondria Different-Phenotype (%): 95%
  Population Mitotic Cells (%): 33%
  Population Normal (%): 82%
  Population Pyknosed Nuclei (%): 70%
  Population Tubulin-Different-Phenotype (%): 95%
  Total Cell Count: 210
[4]
  Population Apoptotic (%): 19%
  Population Fragmented Nuclei (%): 3%
  Population Healthy Nuclei (%): 34%
  Population Hoechst High Intensity Objects (%): 2%
  Population Membrane Permeable-Phenotype (%): 7%
  Population Mitochondria Different-Phenotype (%): 55%
  Population Mitotic Cells (%): 80%
  Population Normal (%): 97%
  Population Pyknosed Nuclei (%): 62%
  Population Tubulin-Different-Phenotype (%): 46%
  Total Cell Count: 194
[5]
  Population Apoptotic (%): 50%
  Population Fragmented Nuclei (%): 13%
  Population Healthy Nuclei (%): 57%
  Population Hoechst High Intensity Objects (%): 10%
  Population Membrane Permeable-Phenotype (%): 0%
  Population Mitochondria Different-Phenotype (%): 66%
  Population Mitotic Cells (%): 50%
  Population Normal (%): 89%
  Population Pyknosed Nuclei (%): 28%
  Population Tubulin-Different-Phenotype (%): 34%
  Total Cell Count: 248
[6]
  Population Apoptotic (%): 6%
  Population Fragmented Nuclei (%): 8%
  Population Healthy Nuclei (%): 61%
  Population Hoechst High Intensity Objects (%): 3%
  Population Membrane Permeable-Phenotype (%): 6%
  Population Mitochondria Different-Phenotype (%): 17%
  Population Mitotic Cells (%): 93%
  Population Normal (%): 96%
  Population Pyknosed Nuclei (%): 30%
  Population Tubulin-Different-Phenotype (%): 29%
  Total Cell Count: 207
[7]
  Population Apoptotic (%): 69%
  Population Fragmented Nuclei (%): 17%
  Population Healthy Nuclei (%): 19%
  Population Hoechst High Intensity Objects (%): 17%
  Population Membrane Permeable-Phenotype (%): 5%
  Population Mitochondria Different-Phenotype (%): 97%
  Population Mitotic Cells (%): 30%
  Population Normal (%): 82%
  Population Pyknosed Nuclei (%): 62%
  Population Tubulin-Different-Phenotype (%): 100%
  Total Cell Count: 231
[8]
  Population Apoptotic (%): 21%
  Population Fragmented Nuclei (%): 3%
  Population Healthy Nuclei (%): 54%
  Population Hoechst High Intensity Objects (%): 1%
  Population Membrane Permeable-Phenotype (%): 2%
  Population Mitochondria Different-Phenotype (%): 59%
  Population Mitotic Cells (%): 78%
  Population Normal (%): 98%
  Population Pyknosed Nuclei (%): 42%
  Population Tubulin-Different-Phenotype (%): 59%
  Total Cell Count: 256
[9]
  Population Apoptotic (%): 35%
  Population Fragmented Nuclei (%): 10%
  Population Healthy Nuclei (%): 77%
  Population Hoechst High Intensity Objects (%): 7%
  Population Membrane Permeable-Phenotype (%): 1%
  Population Mitochondria Different-Phenotype (%): 26%
  Population Mitotic Cells (%): 64%
  Population Normal (%): 92%
  Population Pyknosed Nuclei (%): 12%
  Population Tubulin-Different-Phenotype (%): 22%
  Total Cell Count: 484
[10]
  Population Apoptotic (%): 8%
  Population Fragmented Nuclei (%): 4%
  Population Healthy Nuclei (%): 82%
  Population Hoechst High Intensity Objects (%): 2%
  Population Membrane Permeable-Phenotype (%): 7%
  Population Mitochondria Different-Phenotype (%): 7%
  Population Mitotic Cells (%): 91%
  Population Normal (%): 97%
  Population Pyknosed Nuclei (%): 13%
  Population Tubulin-Different-Phenotype (%): 20%
  Total Cell Count: 363
[11]
  Population Apoptotic (%): 59%
  Population Fragmented Nuclei (%): 17%
  Population Healthy Nuclei (%): 30%
  Population Hoechst High Intensity Objects (%): 18%
  Population Membrane Permeable-Phenotype (%): 0%
  Population Mitochondria Different-Phenotype (%): 98%
  Population Mitotic Cells (%): 40%
  Population Normal (%): 81%
  Population Pyknosed Nuclei (%): 51%
  Population Tubulin-Different-Phenotype (%): 89%
  Total Cell Count: 227
[12]
  Population Apoptotic (%): 21%
  Population Fragmented Nuclei (%): 4%
  Population Healthy Nuclei (%): 77%
  Population Hoechst High Intensity Objects (%): 4%
  Population Membrane Permeable-Phenotype (%): 1%
  Population Mitochondria Different-Phenotype (%): 29%
  Population Mitotic Cells (%): 78%
  Population Normal (%): 95%
  Population Pyknosed Nuclei (%): 17%
  Population Tubulin-Different-Phenotype (%): 44%
  Total Cell Count: 383
